IC50 and Activity data for 13 molecules are collected here from ChEMBL document CHEMBL4308899, “Design, synthesis and QSAR study of 2'-hydroxy-4'-alkoxy chalcone derivatives that exert cytotoxic activity by the mitochondrial apoptotic pathway” (Bioorg Med Chem, 2019).

The subject of one assay is Ca-Ski. Nature of the assay: Antiproliferative activity against human CaSki cells after 48 hrs by CellTiter 96 AQueous one solution cell proliferation assay. In kind it is functional, cell-based. Summed up: (§1)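 Cells plated at 8000/well; test agents dissolved in DMSO and tested at 80, 8, 0.8, 0.08 and 0.008 μg/mL for 48 h at 37°C, 5% CO2. PC3 and CaSki were grown in RPMI-1640, MCF7 in Eagle's MEM, with 10% FBS and 2 mM glutamine. Podophyllotoxin served as positive control. Viability read by MTS-type reagent absorbance at 450 nm. Triplicates in three independent experiments; IC50 by regression.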

The nature of assay [1]: Antiproliferative activity against human HF6 cells after 48 hrs by CellTiter 96 AQueous one solution cell proliferation assay. Format: functional, cell-based.
The subject of the next assay is MCF7. Briefly: Antiproliferative activity against human MCF7 cells after 48 hrs by CellTiter 96 AQueous one solution cell proliferation assay. Format: functional, cell-based. The following applies: MCF7, 48 h. The essentials:
as §1

The test system of assay [2] is PC-3. Nature of the assay: Antiproliferative activity against human PC3 cells after 48 hrs by CellTiter 96 AQueous one solution cell proliferation assay. Format: functional, cell-based. The following applies: PC-3, 48 h. Summed up:
as §1

The subject of another assay is BJ. Briefly: Cytotoxicity against human BJ cells after 48 hrs by CellTiter 96 AQueous one solution cell proliferation assay. In kind it is cell-based.
Assay [3] concerns PC-3. Briefly: Cell cycle arrest in human PC3 cells assessed as accumulation at G2/M phase at 0.12 uM after 48 hrs by RNAse/propidium iodide staining-based flow cytometric analysis (reference value: 24.9%). Format: functional. On the technique in general: A flow cytometer gives signals particle by particle.
The subject of assay [4] is PC-3. Briefly: Cell cycle arrest in human PC3 cells assessed as accumulation at G1 phase at 0.12 uM after 48 hrs by RNAse/propidium iodide staining-based flow cytometric analysis (reference value: 55.6%). In kind it is functional.
The test system of assay [5] is PC-3. Nature of the assay: Induction of apoptosis in human PC3 cells assessed as chromatin condensation at 0.005 uM after 48 hrs by acridine orange/ethidium bromide staining-based epifluorescence microscopic analysis. In kind it is functional, cell-based. Summed up:
(§2)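 PC3 cells, 25000 per well in 24-well plates, treated 48 h; H2O2 30 min served as apoptosis control, boiling at 95°C for 10 sec as necrosis control. Cells then exposed to acridine orange/ethidium bromide (100 μg/mL each) and examined by fluorescence microscopy. Scored by nuclear morphology: chromatin condensation, orange condensed chromatin (late apoptosis), apoptotic bodies.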

The test system of assay [6] is PC-3. Nature of the assay: Induction of apoptosis in human PC3 cells assessed as formation of apoptotic bodies at 0.005 uM after 48 hrs by acridine orange/ethidium bromide staining-based epifluorescence microscopic analysis. In kind it is functional, cell-based. The essentials: as §2
The subject of assay [7] is PC-3. Briefly: Induction of apoptosis in human PC3 cells assessed as plasma membrane blebbing at 0.005 uM after 48 hrs by acridine orange/ethidium bromide staining-based epifluorescence microscopic analysis. In kind it is functional, cell-based. Summed up:
as §2

The test system of assay [8] is PC-3. Briefly: Cell cycle arrest in human PC3 cells assessed as accumulation at S phase at 0.12 uM after 48 hrs by RNAse/propidium iodide staining-based flow cytometric analysis (reference value: 19.7%). In kind it is functional.
Assay [9] has as its system PC-3. Nature of the assay: Cell cycle arrest in human PC3 cells assessed as accumulation at sub-G1 phase at 0.12 uM after 48 hrs by RNAse/propidium iodide staining-based flow cytometric analysis (reference value: 0.00%). In kind it is functional.
Assay [10] relates to PC-3. Nature of the assay: Induction of apoptosis in human PC3 cells assessed as formation of apoptotic bodies at IC50 after 48 hrs by acridine orange/ethidium bromide staining-based epifluorescence microscopic analysis. Format: functional, cell-based.
Assay [11] deals with PC-3. Briefly: Cell cycle arrest in human PC3 cells assessed as accumulation at G1 phase at 8.2 uM after 48 hrs by RNAse/propidium iodide staining-based flow cytometric analysis (reference value: 55.6%). In kind it is functional.
For assay [12], the system named is PC-3. Nature of the assay: Induction of apoptosis in human PC3 cells assessed as plasma membrane blebbing at IC50 after 48 hrs by acridine orange/ethidium bromide staining-based epifluorescence microscopic analysis. Format: functional, cell-based.
In assay [13] the test system is PC-3. Briefly: Cell cycle arrest in human PC3 cells assessed as accumulation at G2/M phase at 8.2 uM after 48 hrs by RNAse/propidium iodide staining-based flow cytometric analysis (reference value: 24.9%). Format: functional.
Assay [14] deals with PC-3. Briefly: Induction of apoptosis in human PC3 cells assessed as upregulation of Bax mRNA expression after 48 hrs by RT-PCR analysis. In kind it is functional, cell-based. The essentials: (§3)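 PC3 cells (1.25×10^5) were treated 48 h, then RNA was isolated. Bcl-2 and Bax mRNA were measured by RT-PCR with GAPDH as internal control.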
For assay [15], the system named is PC-3. Briefly: Induction of apoptosis in human PC3 cells assessed as down regulation of Bcl2 mRNA expression after 48 hrs by RT-PCR analysis. Format: functional, cell-based. Summed up:
as §3

Assay [16] has as its system PC-3. Nature of the assay: Induction of apoptosis in human PC3 cells assessed as increase in caspase 3/7 activity by Caspase 3/7-Glo luminescence assay. Format: functional, cell-based. Summed up: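 PC3 cells (8000) were treated, and caspase-3/7 activity was then read by Caspase-Glo 3/7 luminescence. Results are relative luminescence units versus untreated control; paclitaxel was included as a comparator.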

Assay [17] deals with PC-3. Briefly: Cell cycle arrest in human PC3 cells assessed as accumulation at S phase at 8.2 uM after 48 hrs by RNAse/propidium iodide staining-based flow cytometric analysis (reference value: 19.7%). In kind it is functional.
Assay [18] concerns PC-3. Nature of the assay: Cell cycle arrest in human PC3 cells assessed as accumulation at sub-G1 phase at 8.2 uM after 48 hrs by RNAse/propidium iodide staining-based flow cytometric analysis (reference value: 0.00%). In kind it is functional.
Assay [19] deals with PC-3. Nature of the assay: Induction of apoptosis in human PC3 cells assessed as chromatin condensation at IC50 after 48 hrs by acridine orange/ethidium bromide staining-based epifluorescence microscopic analysis. Format: functional, cell-based.
The test system of assay [20] is PC-3. Briefly: Cell cycle arrest in human PC3 cells assessed as accumulation at S phase at 13.75 uM after 48 hrs by RNAse/propidium iodide staining-based flow cytometric analysis (reference value: 19.7%). Format: functional.
Assay [21] relates to PC-3. Briefly: Cell cycle arrest in human PC3 cells assessed as accumulation at G2/M phase at 13.75 uM after 48 hrs by RNAse/propidium iodide staining-based flow cytometric analysis (reference value: 24.9%). Format: functional.
For assay [22], the system named is PC-3. Nature of the assay: Cell cycle arrest in human PC3 cells assessed as accumulation at G1 phase at 13.75 uM after 48 hrs by RNAse/propidium iodide staining-based flow cytometric analysis (reference value: 55.6%). Format: functional.
Assay [23] concerns PC-3. Nature of the assay: Cell cycle arrest in human PC3 cells assessed as accumulation at sub-G1 phase at 13.75 uM after 48 hrs by RNAse/propidium iodide staining-based flow cytometric analysis (reference value: 0.00%). In kind it is functional.
The subject of assay [24] is PC-3. Briefly: Antiproliferative activity against human PC3 cells after 72 hrs by CyQuant dye-based assay. In kind it is functional, cell-based. As to conditions: PC-3, 72 h.
The test system of assay [25] is PC-3. Nature of the assay: Cell cycle arrest in human PC3 cells assessed as accumulation at sub-G1 phase at 11.81 uM after 48 hrs by RNAse/propidium iodide staining-based flow cytometric analysis (reference value: 0.00%). In kind it is functional.
Assay [26] concerns PC-3. Briefly: Cell cycle arrest in human PC3 cells assessed as accumulation at S phase at 11.81 uM after 48 hrs by RNAse/propidium iodide staining-based flow cytometric analysis (reference value: 19.7%). Format: functional.
Assay [27] concerns PC-3. Briefly: Cell cycle arrest in human PC3 cells assessed as accumulation at G1 phase at 11.81 uM after 48 hrs by RNAse/propidium iodide staining-based flow cytometric analysis (reference value: 55.6%). Format: functional.
Assay [28] deals with PC-3. Briefly: Cell cycle arrest in human PC3 cells assessed as accumulation at G2/M phase at 11.81 uM after 48 hrs by RNAse/propidium iodide staining-based flow cytometric analysis (reference value: 24.9%). Format: functional.

Calls of active or inactive are those of the source. No cut-off for these calls is given here.

As to `COc1cc(O)c(C(=O)/C=C/c2ccccc2)cc1Br`, the IC50 in the assay on Ca-Ski was > 50 µM; in [1], 38.9 µM; in the assay on MCF7, > 50 µM; in the assay with PC-3 [2], > 50 µM.
Take `CCCOc1ccc(C(=O)/C=C/c2ccccc2)c(O)c1`: the IC50 with Ca-Ski was > 50 µM; in the assay on MCF7, > 50 µM; in the assay on BJ it was 16 µM; in the assay on PC-3 [2], 8.08 µM.
In the case of `O=C(/C=C/c1ccccc1)c1ccc(OCc2ccccc2)cc1O`, the half-inhibitory concentration (IC50) in the assay on Ca-Ski is > 50 µM; with MCF7 it was > 50 µM; in the assay on PC-3 [2] it was 34.7 µM.
For the molecule `CC(=O)Oc1ccc(C(=O)/C=C/c2ccccc2)c(O)c1`, the IC50 is > 50 µM in the assay on Ca-Ski; > 50 µM in assay [1]; > 50 µM in the assay on MCF7; 21.3 µM with BJ; 10 µM in the assay with PC-3 [2].
Turning to `COc1cc([C@@H]2c3cc4c(cc3[C@H](O)[C@H]3COC(=O)[C@H]23)OCO4)cc(OC)c1OC` [PODOFILOX], the Activity is on record as 47% in the assay with PC-3 [3], 8.31% with PC-3 [4], 9.82% with PC-3 [8] and 35.6% with PC-3 [9]. Besides, the result in the assay on PC-3 [5], in the assay on PC-3 [6] and in the assay on PC-3 [7] was Active. Further, the IC50 with Ca-Ski came to 0.3 µM; in assay [1], 0.0369 µM; in the assay with MCF7, 0.28 µM; in the assay with BJ it was 5 µM; with PC-3 [2] it was 0.12 µM.
With `COc1ccc(C(=O)CCc2ccccc2)c(O)c1`, the IC50 (in the assay with Ca-Ski; in assay [1]; in the assay with MCF7; with PC-3 [2]) was > 50 µM in each case.
Take `CCOc1ccc(C(=O)/C=C/c2ccccc2)c(O)c1`: the outcome in the assay on PC-3 [10], with PC-3 [12], with PC-3 [14], with PC-3 [15], in the assay on PC-3 [16] and in the assay on PC-3 [19] was Active. Also, the Activity in the assay on PC-3 [11] came to 24.3%; in the assay on PC-3 [13] it was 50.1%; in the assay on PC-3 [17] it was 7.69%; in the assay with PC-3 [18] it was 17.9%. The IC50 with MCF7 was > 50 µM; with BJ, 208 µM; in the assay on PC-3 [2], 8.2 µM.
Regarding `O=C(/C=C/c1ccccc1)c1ccc(O)cc1O` [2',4'-DIHYDROXYCHALCONE], the outcome in the assay with PC-3 [10], in the assay with PC-3 [12], in the assay with PC-3 [14], with PC-3 [15], in the assay on PC-3 [16] and in the assay on PC-3 [19] was Active. The Activity was 10.7% in the assay on PC-3 [20], 40.8% with PC-3 [21], 32.2% in the assay with PC-3 [22] and 16.3% in the assay on PC-3 [23]. In addition, the figures for the IC50 in the assay with MCF7, in the assay on BJ and in the assay on PC-3 [2] were > 50 µM, 262 µM and 13.8 µM, respectively.
Take `COc1cc(O)c(C(=O)/C=C/c2ccccc2)cc1I`: the IC50 (in the assay on Ca-Ski; in [1]; in the assay on MCF7; in the assay with PC-3 [2]) was > 50 µM each time.
Turning to `O=C(/C=C/c1ccccc1O)c1ccccc1O`, in the assay on PC-3 [24], the concentration for half-maximal inhibition (IC50) came to 10.3 µM.
With `COc1ccc(C(=O)/C=C/c2ccccc2)c(O)c1Br`, the IC50 in the assay with Ca-Ski is > 50 µM; in assay [1], > 50 µM; in the assay with MCF7 it was > 50 µM; with PC-3 [2], 47.8 µM.
As for `COc1ccc(C(=O)/C=C/c2ccccc2)c(O)c1I`, the IC50 with Ca-Ski is > 50 µM; in assay [1] it was > 50 µM; with MCF7 it was > 50 µM; in the assay on PC-3 [2], 34 µM.
`COc1ccc(C(=O)/C=C/c2ccccc2)c(O)c1`: the outcome with PC-3 [10], in the assay with PC-3 [12], in the assay with PC-3 [14], in the assay on PC-3 [15], with PC-3 [16] and with PC-3 [19] was Active. In addition, the Activity was determined as 13.6% with PC-3 [25], 16% in the assay with PC-3 [26], 46.8% in the assay with PC-3 [27] and 27.1% with PC-3 [28]. For the same molecule, the IC50 in assay [1] is > 50 µM; in the assay on MCF7, > 50 µM; with BJ it was 239 µM; in the assay with PC-3 [2], 11.8 µM.

One may read the IC50 as the concentration needed to halve the response being measured. Low values mean greater potency, high ones weaker potency.
